Measured values reported in ChEMBL document CHEMBL1128569, “N-acyl-2-substituted-1,3-thiazolidines, a new class of non-narcotic antitussive agents: studies leading to the discovery of ethyl 2-[(2-methoxyphenoxy)methyl]-beta-oxothiazolidine-3-propanoate” (J Med Chem, 1995).

Assays:
Cavia porcellus [1] = assay: Antitussive activity was evaluated by inhibition of irritant aerosol-induced coughing by (po) administration of 30 mg/kg in guinea pig; type: functional
How it was run: (§1)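 Male guinea pigs (350-400 g) exposed in a box to 7.5% citric acid aerosol for 5 min, and coughs counted as the basal value. Next day, after overnight fasting, animals (6-8/dose) were gavaged with compound in water or 0.5% methyl cellulose (2 mL/kg) 1 h before re-exposure. Activity is the reduction in coughs versus the basal count. ED50 is the dose giving 50% reduction (Cochran and Snedecor).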

[2] = Lethality in mice following p.o. administration.; type: ADME, organism-based; details: mouse, in vivo, po
How it was run: (§2)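 Swiss mice of both sexes, groups of six, dosed by gavage at several doses up to 1000 mg/kg. Compound dissolved in water or suspended in 0.5% carboxymethyl cellulose, 10 mL/kg. Deaths recorded over 1-7 days. LD50 obtained by logit transformation.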

Cavia porcellus [3] = assay: Antitussive activity by inhibition of irritant citric acid aerosol-induced coughing in guinea pig upon oral administration.; type: functional; how it was run: as §1
[4] = Acute toxicity was determined in mice upon peroral administration; type: organism-based; details: mouse, in vivo, po; how it was run: as §2
Cavia porcellus [5] = assay: Inhibition of irritant electrically-induced coughing in guinea pig trachea following p.o. administration.; type: functional; details: po
How it was run: (§3)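 Guinea pigs under ketamine (10 mg/kg im) and xylazine (3 mg/kg im) anaesthesia, with an electrode wrapped around the trachea about 1.5 cm above the bifurcation and an indifferent electrode on the dorsal skin. Coughs during stimulation counted as the basal value. Groups of 6-8/dose were gavaged with compound in water or 0.5% methyl cellulose (2 mL/kg). Activity is the cough reduction versus basal. ED50 is the dose giving 50% reduction.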

Cavia porcellus [6] = assay: Antitussive activity was evaluated by inhibition of irritant aerosol-induced coughing by (po) administration in guinea pig; type: functional; how it was run: as §1
Cavia porcellus [7] = assay: Antitussive activity was evaluated by inhibition of irritant electrically-induced coughing by (po) administration in guinea pig; type: functional; how it was run: as §3
Cavia porcellus [8] = assay: Antitussive activity was evaluated by inhibition of irritant electrically-induced coughing in guinea pig trachea upon oral administration at 30 mg/kg; type: functional; how it was run: as §3
Cavia porcellus [9] = assay: Antitussive activity was evaluated by inhibition of irritant citric acid aerosol-induced coughing in guinea pig upon oral administration at 30 mg/kg dose; type: functional; how it was run: as §1

SMILES	ED50 (Cavia porcellus [3]) [mg/kg]	LD50 [4] [mg/kg]	other results
CC(=O)SCC(=O)Oc1ccccc1CCC1SCCN1C(=O)CSC(C)=O (centres undefined)	–	–	inhibition in vivo at 30 mg/kg (Cavia porcellus [1]): < 20%; LD50 [2]: > 1000 mg/kg
CCOC(=O)CC(=O)N1CC[S+]([O-])C1COc1ccccc1OC (centres undefined)	27	> 1000	ED50 (Cavia porcellus [5]): 28 mg/kg
COc1ccccc1OCC1SCCN1C(=O)CSC(=O)c1cccnc1 (centres undefined)	–	–	inhibition in vivo at 30 mg/kg (Cavia porcellus [1]): < 20%; LD50 [2]: > 1000 mg/kg
COc1ccc2c(c1)[C@]13CCCC[C@@H]1[C@H](C2)N(C)CC3 [DEXTROMETHORPHAN]	–	–	ED50 (Cavia porcellus [6]): 48 mg/kg; ED50 (Cavia porcellus [7]): 16 mg/kg
COc1ccccc1OCC1SCCN1C(=O)CSC(=O)c1cc(OC)c(OC)c(OC)c1 (centres undefined)	–	–	inhibition in vivo at 30 mg/kg (Cavia porcellus [1]): < 20%; LD50 [2]: > 1000 mg/kg
COc1ccc(OCC2SCCN2C(=O)Cn2ccnc2)cc1 (centres undefined)	48	> 1000	–
CCOC(=O)CC(=O)N1CCSC1COc1ccccc1O (centres undefined)	20	> 1000	–
COc1ccccc1OCC1SCCN1C(=O)CN1CCN(C)CC1.Cl.Cl (centres undefined)	–	818	inhibition in vivo at 30 mg/kg (Cavia porcellus [8]): < 20%
CCOC(=O)CC(=O)N1CCSC1COc1ccccc1OC (centres undefined) [MOGUISTEINE]	21	> 1000	ED50 (Cavia porcellus [5]): 11 mg/kg
C=CC(=O)N1CCSC1COc1ccccc1OC (centres undefined)	74	718	–
COc1ccc2c3c1O[C@H]1[C@@H](O)C=C[C@H]4[C@@H](C2)N(C)CC[C@@]341.COc1ccc2c3c1O[C@H]1[C@@H](O)C=C[C@H]4[C@@H](C2)N(C)CC[C@@]341.O.O=P(O)(O)O.O=P(O)(O)O [CODEINE PHOSPHATE]	–	–	ED50 (Cavia porcellus [6]): 29 mg/kg; ED50 (Cavia porcellus [7]): 14 mg/kg
CSCC(=O)N1CCSC1COc1ccccc1O (centres undefined)	–	> 1000	ED50 (Cavia porcellus [5]): 28 mg/kg
COc1ccccc1OCC1SCCN1C(=O)CSC(C)=O (centres undefined) [GUAISTEINE]	–	–	LD50 [2]: > 1000 mg/kg; ED50 (Cavia porcellus [6]): 26 mg/kg; ED50 (Cavia porcellus [7]): 17 mg/kg
COc1ccccc1OCC1SCCN1C(=O)CC(=O)NCc1cccnc1.O=C(O)/C=C/C(=O)O (centres undefined)	57	677	–
O=C(Cn1ccnc1)N1CCSC1COc1ccccc1O (centres undefined)	–	–	ED50 (Cavia porcellus [5]): 27 mg/kg
CC(=O)SCC(=O)N1CCSC1COc1ccccc1O (centres undefined)	–	–	LD50 [2]: > 1000 mg/kg; ED50 (Cavia porcellus [6]): 60 mg/kg
COc1ccccc1OCC1N(C(=O)C[S+](C)[O-])CC[S+]1[O-] (centres undefined)	–	> 1000	–
COc1ccccc1OCC1N(C(=O)CC(=O)O)CC[S+]1[O-] (centres undefined)	20	> 1000	–
COc1ccccc1OCC1SCCN1C(C)=O (centres undefined)	46	552	–
CCOCCOCC(=O)N1CCSC1COc1ccccc1OC (centres undefined)	–	916	inhibition in vivo at 30 mg/kg (Cavia porcellus [9]): < 20%
COc1ccccc1OCC1N(C(=O)CSC(C)=O)CC[S+]1[O-] (centres undefined)	–	–	inhibition in vivo at 30 mg/kg (Cavia porcellus [1]): < 20%; LD50 [2]: 620 mg/kg
COc1ccccc1OCC1SCCN1C(=O)CC(=O)O (centres undefined)	20	> 1000	inhibition in vivo at 30 mg/kg (Cavia porcellus [8]): < 20%
COc1ccccc1OCC1SCCN1C(=O)CC(=O)N1CCN(C)CC1 (centres undefined)	27	880	–

SMILES	ED50 (Cavia porcellus [3]) [mg/kg]	LD50 [4] [mg/kg]	other results
CCC(=O)SCC(=O)N1CCSC1COc1ccccc1OC (centres undefined)	–	–	inhibition in vivo at 30 mg/kg (Cavia porcellus [1]): < 20%
Oc1ccccc1OCC1NCCS1 (centres undefined)	–	> 1000	–
CCOC(=O)CC(=O)N1CCS(=O)(=O)C1COc1ccccc1OC (centres undefined)	28	> 1000	inhibition in vivo at 30 mg/kg (Cavia porcellus [8]): < 20%
COc1ccccc1OCC1SCCN1C(=O)CN.Cl (centres undefined)	57	585	–
COc1ccccc1OCC1SCCN1C(=O)CC(=O)N1CCN(C(c2ccc(F)cc2)c2ccc(F)cc2)CC1 (centres undefined)	26	> 1000	ED50 (Cavia porcellus [5]): 32 mg/kg
COc1ccccc1OCC1SCCN1C(=O)/C=C/c1ccc(O)c(O)c1 (centres undefined)	–	–	inhibition in vivo at 30 mg/kg (Cavia porcellus [1]): < 20%; LD50 [2]: > 1000 mg/kg
CC(=O)SCC(=O)N1CCSC1COc1ccccc1C (centres undefined)	–	–	inhibition in vivo at 30 mg/kg (Cavia porcellus [1]): < 20%; LD50 [2]: > 1000 mg/kg
CCCC(=O)CC(=O)N1CCSC1COc1ccccc1OC (centres undefined)	42	–	–
COc1ccccc1OCC1SCCN1C(=O)C(C)SC(C)=O (centres undefined)	–	–	inhibition in vivo at 30 mg/kg (Cavia porcellus [1]): < 20%; LD50 [2]: > 1000 mg/kg
CCN(CC)CCNC(=O)CC(=O)N1CCSC1COc1ccccc1OC (centres undefined)	56	250	inhibition in vivo at 30 mg/kg (Cavia porcellus [8]): < 20%
O=C(O)[C@@H]1CSC(CCc2ccccc2O)N1 (some centres undefined)	–	> 1000	inhibition in vivo at 30 mg/kg (Cavia porcellus [9]): < 20%; ED50 (Cavia porcellus [5]): 45 mg/kg
COc1ccccc1OCC1SCCN1C(=O)CC(=O)N1CCN(Cc2ccccc2)CC1.Cl (centres undefined)	41	681	–
COc1ccccc1OCC1N(C(=O)CS(C)(=O)=O)CC[S+]1[O-] (centres undefined)	–	> 1000	–
CCOC(=O)C(=O)N1CCSC1COc1ccccc1OC (centres undefined)	–	> 1000	inhibition in vivo at 30 mg/kg (Cavia porcellus [9]): < 20%
COc1ccccc1OCC1NCCS1 (centres undefined)	–	> 1000	–
COc1ccccc1SCC1SCCN1C(=O)CN1CCN(C)CC1 (centres undefined)	–	–	inhibition in vivo at 30 mg/kg (Cavia porcellus [9]): < 20%
O=C(O)[C@@H]1CSC(COc2ccccc2O)N1 (some centres undefined)	–	> 1000	inhibition in vivo at 30 mg/kg (Cavia porcellus [9]): < 20%
COc1ccccc1OCC1SCCN1C(=O)CC(=O)N1CCN(C(c2ccccc2)c2ccccc2)CC1 (centres undefined)	66	> 1000	ED50 (Cavia porcellus [5]): 44 mg/kg
COc1ccccc1SCC1SCCN1C(=O)Cn1ccnc1 (centres undefined)	–	958	inhibition in vivo at 30 mg/kg (Cavia porcellus [9]): < 20%
COc1ccccc1OCC1SCCN1C(=O)CN1CCOCC1.Cl (centres undefined)	–	612	inhibition in vivo at 30 mg/kg (Cavia porcellus [9]): < 20%
CCOC(=O)[C@@H]1CSC(COc2ccccc2OC)N1 (some centres undefined)	–	757	inhibition in vivo at 30 mg/kg (Cavia porcellus [9]): < 20%
COc1ccc(OCC2SCCN2C(=O)CSC(C)=O)cc1 (centres undefined)	–	–	LD50 [2]: > 1000 mg/kg; ED50 (Cavia porcellus [7]): 19 mg/kg
CC(=O)SCC(=O)Oc1ccccc1OCC1SCCN1C(=O)CSC(C)=O (centres undefined)	–	–	inhibition in vivo at 30 mg/kg (Cavia porcellus [1]): < 20%; LD50 [2]: > 1000 mg/kg

SMILES	ED50 (Cavia porcellus [3]) [mg/kg]	LD50 [4] [mg/kg]	other results
CNC(=O)CC(=O)N1CCSC1COc1ccccc1OC (centres undefined)	21	> 1000	ED50 (Cavia porcellus [5]): 22 mg/kg
CCOC(=O)C(C)(C)C(=O)N1CCSC1COc1ccccc1OC (centres undefined)	61	> 1000	ED50 (Cavia porcellus [5]): 48 mg/kg
COc1ccccc1OCC1SCCN1C(=O)Cn1ccnc1 (centres undefined)	50	966	–
CC(=O)SCC(=O)N1CCSC1CCc1ccccc1O (centres undefined)	–	–	LD50 [2]: > 1000 mg/kg; ED50 (Cavia porcellus [6]): 61 mg/kg
COc1ccccc1OCC1SCCN1C(=O)CSC (centres undefined)	–	–	ED50 (Cavia porcellus [5]): 21 mg/kg
COc1ccccc1OCC1SCCN1C(=O)CC(=O)NCc1ccncc1.Cl (centres undefined)	23	707	ED50 (Cavia porcellus [5]): 13 mg/kg
COc1ccccc1OCC1SCCN1C(=O)CC(C)=O (centres undefined)	30	> 1000	ED50 (Cavia porcellus [5]): 26 mg/kg
CCOC(=O)[C@@H]1CSC(COc2ccccc2OC)N1C(=O)CSC(C)=O (some centres undefined)	–	–	inhibition in vivo at 30 mg/kg (Cavia porcellus [1]): < 20%; LD50 [2]: 672 mg/kg
O=C(O)CC(=O)N1CCSC1COc1ccccc1O (centres undefined)	25	1000	–
CCOC(=O)CCC(=O)N1CCSC1COc1ccccc1OC (centres undefined)	24	> 1000	–
COc1ccccc1OCC1SCCN1C(=O)C[S+](C)[O-] (centres undefined)	25	> 1000	ED50 (Cavia porcellus [5]): 10 mg/kg
COc1ccccc1OCC1SCCN1C(=O)C(C)(C)C (centres undefined)	–	> 1000	ED50 (Cavia porcellus [5]): 24 mg/kg
COc1ccccc1OCC1SCCN1C(=O)CS (centres undefined)	–	–	inhibition in vivo at 30 mg/kg (Cavia porcellus [9]): < 20%
COc1ccccc1OCC1SCCN1C(=O)CC(=O)NCc1ccccn1 (centres undefined)	26	–	ED50 (Cavia porcellus [5]): 64 mg/kg
Cl.O=C(O)c1ccc(OCC2SCCN2C(=O)Cn2ccnc2)cc1 (centres undefined)	–	> 1000	inhibition in vivo at 30 mg/kg (Cavia porcellus [9]): < 20%
COc1ccccc1OCC1SCCN1C(=O)COC(C)=O (centres undefined)	–	> 1000	ED50 (Cavia porcellus [5]): 25 mg/kg
OCC(O)CN1CCN(c2ccccc2)CC1 (centres undefined) [DROPROPIZINE]	144	–	ED50 (Cavia porcellus [5]): 32 mg/kg
COc1ccccc1OCC1SCCN1C(=O)C(C)(C)C(=O)O (centres undefined)	34	> 1000	ED50 (Cavia porcellus [5]): 21 mg/kg
COC(=O)c1ccc(OCC2SCCN2C(=O)Cn2ccnc2)cc1 (centres undefined)	62	> 1000	–
COc1ccccc1OCC1SCCN1C(=O)CSC(=O)CN1CCN(C)CC1 (centres undefined)	–	–	inhibition in vivo at 30 mg/kg (Cavia porcellus [1]): < 20%; LD50 [2]: > 1000 mg/kg
COc1ccccc1OCC1SCCN1C(=O)CNC(C)=O (centres undefined)	40	> 1000	–
